Published values gathered from unrelated publications.
Each line is one published result; the experiments were not run side by side. pIC50: −log10 of the molar value.
Observed: cell growth or viability

CC(C)(C)CC(C)(C)Nc1c(-c2ccccc2)nc2ncccn12  viability (MDA-MB-231; MTT; 25 µM, 48 h): 58.2%
CC1(C)OC[C@@]2(C)[C@H]3CC[C@@H]4CN(Cc5ccc(C(F)(F)F)cc5)[C@@H](C5=CCOC5=O)C[C@H]4[C@]3(C)CC[C@H]2O1  cell death (MRC5; ATP luminescence; 25 µM, 72 h): 7.1%
COc1cc(OC)c2c(=O)cc(-c3ccc(C(F)(F)F)cc3)oc2c1  CC50 (HS27; MTT; 24 h): > 200 µM
COc1cc2ccc(=O)oc2cc1OC  pIC50 (MRC5; MTT; 24 h): < 4.00
CC1(C)OC[C@@]2(C)[C@H]3CC[C@@H]4CN(Cc5cccs5)[C@@H](C5=CCOC5=O)C[C@H]4[C@]3(C)CC[C@H]2O1  cell death (MRC5; ATP luminescence; 25 µM, 72 h): -0.9%
COc1cc(C)cc2oc(-c3ccc(Br)cc3)cc(=O)c12  CC50 (HS27; MTT; 24 h): > 200 µM
Cc1cn([C@@H]2C[C@H](O)[C@@H](CNC(=O)Nc3ccc(-c4ccccc4)cc3)O2)c(=O)[nH]c1=O  CC50 (MRC5): > 50 µM
CC1(C)OC[C@@]2(C)[C@H]3CC[C@@H]4CN(Cc5ccccc5C5CC5)[C@@H](C5=CCOC5=O)C[C@H]4[C@]3(C)CC[C@H]2O1  cell death (MRC5; ATP luminescence; 25 µM, 72 h): 16.7%
COc1cc(OC)c2c(=O)cc(-c3ccc(Br)cc3)oc2c1  CC50 (HS27; MTT; 24 h): > 200 µM
NCC(NC(=O)c1ccc(-c2ccc(C(F)(F)F)c(F)c2)[nH]1)c1nc(CO)cs1 (stereo not drawn)  CC50 (U87.CD4.CXCR4; XTT; 72 h): 35 µM
COc1cc(C)cc2oc(-c3ccccc3)cc(=O)c12  CC50 (HS27; MTT; 24 h): > 200 µM
COc1ccc(-c2nc3ncccn3c2NC(C)(C)CC(C)(C)C)cc1O  viability (MDA-MB-231; MTT; 25 µM, 48 h): 67.3%
